# Assay: Toxicity liver stage against HepG2, at 10uM
# Type: cell-based
# Parameters: test concentration 10 uM, cell line HepG2-A16-CD81EGFP
# Settings: human, HepG2-A16-CD81EGFP cells; read-out: INHIBITION
# Summary of the method: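 Uninfected HepG2-A16-CD81EGFP cells, 3 × 10^3 per well, 1536-well, plated on prespotted compound at 10 μM final, parasite-free screening media added to match infected plates; puromycin 10 μM positive, DMSO 0.5% negative; run in parallel with 48 h PbLuc assay at 37 °C, 5% CO2; viability by CellTiter-Glo luminescence, normalized to controls.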
compound,measurement,value
Cc1sc(N)nc1-c1ccc(Cl)cc1,cytotoxicity at 10 µM,-2.75%
COc1ccc(CN2CCOC[C@H](OCCC(C)C)C2)cc1,cytotoxicity at 10 µM,-4.04%
CC(C)(C)CN[C@@H]1CO[C@H](CNC(=O)c2cccs2)[C@H]1O,cytotoxicity at 10 µM,-4.23%
COC(=O)N1CCN2C[C@H](CO)[C@@H](c3ccccc3)[C@H]2C1,cytotoxicity at 10 µM,6.12%
CCCc1cc(=O)[nH]c2nnc(SCC(=O)OCC)n12,cytotoxicity at 10 µM,10.8%
O=S(=O)(c1cccnc1)N1CCN(CC(O)c2cccs2)CC1 (stereo not given),cytotoxicity at 10 µM,-4.21%
O=C(NCC(Cc1cccc(F)c1)n1cccc1)C1CC1 (stereo not given),cytotoxicity at 10 µM,1.22%
CSCC(C)(O)CNC(=O)Nc1cc(C)cc(C)c1 (stereo not given),cytotoxicity at 10 µM,-3.24%
O=C(c1nnn(-c2ccccc2)n1)N(CCO)CCO,cytotoxicity at 10 µM,-1.48%
c1ccc(COC[C@@]23CCC[C@@H]2CN(Cc2ccccn2)C3)nc1,cytotoxicity at 10 µM,1.39%
N#Cc1ccc(OC[C@]23COC[C@H]2CN(c2ncccn2)C3)nc1,cytotoxicity at 10 µM,-1.84%
CC(=O)N1CCCC2(CN(Cc3ccncc3)CCO2)C1 (stereo not given),cytotoxicity at 10 µM,7.22%
Cn1cc(C(=O)N[C@H]2CN(S(C)(=O)=O)[C@@H]3CCCO[C@H]23)cn1,cytotoxicity at 10 µM,-16%
c1nc(N2CCOCC2)nc2c1COCC21CCN(CC2CC2)C1 (stereo not given),cytotoxicity at 10 µM,9.69%
CCOc1ccc(CNCCCn2ccnc2)cc1OC,cytotoxicity at 10 µM,-4.78%
Cc1cs/c(=N\C(=O)Cn2nc(N3CCOCC3)ccc2=O)[nH]1,cytotoxicity at 10 µM,-5.07%
NC(=O)c1ccc2c(c1)nc1n2CCN(Cc2ccco2)C1,cytotoxicity at 10 µM,-11.3%
Cc1nn(CCC(=O)NC2CCS(=O)(=O)C2)c(C)c1Br (stereo not given),cytotoxicity at 10 µM,0.549%
O=C(NCCCN1CCOCC1)c1ccn(COc2ccccc2)n1,cytotoxicity at 10 µM,5.5%
CCOc1ccc(N2CCCN=C2NC(=O)c2ccc(OC)cc2)cc1,cytotoxicity at 10 µM,6.03%
CCn1cc(CNc2ccc(F)c(F)c2)cn1,cytotoxicity at 10 µM,-0.0638%
CN1CCN(c2ncccn2)CC1C(N)=O (stereo not given),cytotoxicity at 10 µM,15.4%
CC(C)Nc1n[nH]c2nc(C3CCN(C(=O)c4ccccn4)C3)ccc12 (stereo not given),cytotoxicity at 10 µM,17%
CN1CCCC(Cc2nccnc2Cl)CC1 (stereo not given),cytotoxicity at 10 µM,0.368%
CC(C)N1CCC(c2cccc(C(=O)N(C)C)n2)CC1,cytotoxicity at 10 µM,9.23%
NC(=O)C1(c2cnccn2)CCCN1Cc1ccc(Cl)cc1 (stereo not given),cytotoxicity at 10 µM,-0.085%
CNC(=O)CCc1cc(C)nc(C2CCCN2)n1 (stereo not given),cytotoxicity at 10 µM,1.77%
Cc1cnn(-c2ccc(S(=O)(=O)N(C)CC(C)(CO)CO)cc2F)c1,cytotoxicity at 10 µM,12.5%
CCC(O)(CNCc1ccncc1)c1ccc(Br)cc1 (stereo not given),cytotoxicity at 10 µM,-8.64%
CC(C)c1nnc(CN2CCCc3ccc(S(N)(=O)=O)cc32)o1,cytotoxicity at 10 µM,-1.08%
CN(CC(=O)NCC1CCCCC1)S(=O)(=O)c1cccnc1,cytotoxicity at 10 µM,3.82%
CCOCCC(=O)NC(Cc1ccc(C)cc1)c1ccccn1 (stereo not given),cytotoxicity at 10 µM,-1.55%
Cc1ccc(CNC(=O)N2CCN(S(C)(=O)=O)CC2)n1C,cytotoxicity at 10 µM,2.22%
COC(=O)c1cc(NCC(=O)NC(N)=O)cc(C(F)(F)F)c1,cytotoxicity at 10 µM,-1.06%
CCC(C)(CC(=O)OC)NC(=O)c1cccc(F)c1F (stereo not given),cytotoxicity at 10 µM,-4.13%
CCc1nc(CN2CCCC(N(C)CCn3cncn3)C2)no1 (stereo not given),cytotoxicity at 10 µM,-6.5%
O=C(NCc1ccccc1CN1CCCCC1)Nc1nncs1,cytotoxicity at 10 µM,0.513%
COc1cc(NC(=O)N(C)Cc2ccc(Br)o2)ncn1,cytotoxicity at 10 µM,-4.12%
CC(C)n1c(C2CCCN(CC(N)=O)C2)nc2ccccc21 (stereo not given),cytotoxicity at 10 µM,-7.68%
CC(CO)NC(=O)Nc1ccc(COC2CCCC2)cc1 (stereo not given),cytotoxicity at 10 µM,-7.41%
COc1cc(NC(=O)c2ccc(C)cc2C)c(C(=O)N(C)C)cc1OC,cytotoxicity at 10 µM,-0.414%
CSCC(CCO)NC(=O)Nc1ccc(C)cc1C (stereo not given),cytotoxicity at 10 µM,1.82%
Cc1noc(Cl)c1CC(=O)N1CCCC1Cn1cccn1 (stereo not given),cytotoxicity at 10 µM,-9.76%
COc1ccnc(NC(=O)c2ccsc2)c1,cytotoxicity at 10 µM,-0.747%
O=C(c1cnccn1)N1CCN(c2ccnc3ccsc23)CC1,cytotoxicity at 10 µM,12.6%
Cc1cccc(C)c1OCCNC(=O)C[S+]([O-])C1CCCC1 (stereo not given),cytotoxicity at 10 µM,-136%
CC(=O)N(c1ccc(F)cc1)c1nc(CN2CCCC2C(C)C)cs1 (stereo not given),cytotoxicity at 10 µM,-12.2%
CC(C)c1nc(/C=C/c2ccc(O)c(Cl)c2)ncc1C(=O)O,cytotoxicity at 10 µM,-1.7%
CNS(=O)(=O)CC(=O)NC(C)Cc1cccc(Cl)c1 (stereo not given),cytotoxicity at 10 µM,-8.15%
O=C1CCCN1c1cccc(CNCc2nc(-c3ccco3)no2)c1,cytotoxicity at 10 µM,0.379%
COc1ccc(CCn2cnc(C#N)n2)cc1,cytotoxicity at 10 µM,0.866%
CC(O)CN1CCC(CN(C)Cc2cccc(C#N)c2)CC1 (stereo not given),cytotoxicity at 10 µM,-1.3%
CNS(=O)(=O)c1csc(C(=O)N(C)Cc2ccccc2C)c1,cytotoxicity at 10 µM,6.78%
CC(CC1CC1)NCCCN1CCCN(C)CC1 (stereo not given),cytotoxicity at 10 µM,31.7%
Cc1ccc(S(C)(=O)=O)cc1C(=O)NS(C)(=O)=O,cytotoxicity at 10 µM,-11.4%
O=C(Cn1cc(-c2ccccc2)cn1)N1CCNC1=O,cytotoxicity at 10 µM,6.74%
O=C1C(Nc2ccc3nccnc3n2)CCN1c1ccccc1F (stereo not given),cytotoxicity at 10 µM,-10%
O=C1CC(Nc2ccc3nccnc3n2)CN1c1ccccc1 (stereo not given),cytotoxicity at 10 µM,-7.76%
CC(C)(C)c1ncc(CNCC2CCCn3ccnc32)s1 (stereo not given),cytotoxicity at 10 µM,-6.76%
CCc1nc(NS(=O)(=O)c2cc(C)ccc2F)no1,cytotoxicity at 10 µM,-4.71%
CC(C)CNC(=O)NC(=O)CNc1ccccc1SCC(C)C#N (stereo not given),cytotoxicity at 10 µM,-8.05%
OCC1CCCN1c1cc(NCCc2c[nH]c3ccccc23)ncn1 (stereo not given),cytotoxicity at 10 µM,-7.06%
NC(=O)c1cc(NC(=O)N2CCCCCC2)ccc1F,cytotoxicity at 10 µM,0.692%
COc1cc(-c2cc(OC)c(OC)c(OC)c2)ncn1,cytotoxicity at 10 µM,-2.31%
CC(C)Nc1nc2c(s1)C(=O)CN(C(=O)NCCc1ccccc1)C2,cytotoxicity at 10 µM,-5.55%
Cc1ccc([C@@H]2CN(C(=O)c3cc(C)no3)C[C@H]2NC(=O)C2CC2)cc1,cytotoxicity at 10 µM,-1.82%
CCS(=O)(=O)c1ncc(CN(C)C)n1Cc1ccccc1,cytotoxicity at 10 µM,1.73%
CCn1ccnc1CN1CCCn2nc(CNC(=O)C3CCC3)cc2C1,cytotoxicity at 10 µM,-7.79%
COCc1cn(CC2CCN(Cc3nc(C)c[nH]3)CC2)nn1,cytotoxicity at 10 µM,0.622%
CCCc1cc(NCCCC2CCOC2)n2nccc2n1 (stereo not given),cytotoxicity at 10 µM,-0.247%
CCc1nnc(CN(C)Cc2nc(-c3ccccc3Cl)oc2C)o1,cytotoxicity at 10 µM,-7.43%
CC(C)N1CCCC2(CCN(c3nccc(C(F)(F)F)n3)C2)C1=O (stereo not given),cytotoxicity at 10 µM,11.4%
O=C(CCCN1CCCCC1)N1CCC(c2nnc[nH]2)CC1,cytotoxicity at 10 µM,-7.92%
COCCN(Cc1cccs1)C(=O)c1ccc(=O)n(C)c1,cytotoxicity at 10 µM,-4.78%
COc1ccc2[nH]c(CNc3cc(C4CCNCC4)nc(C)n3)cc2c1,cytotoxicity at 10 µM,-13.4%
Cc1[nH]c2c(F)cccc2c1CC(=O)NCc1csc(N(C)C)n1,cytotoxicity at 10 µM,-1.43%
COc1cccc(CNC2CCSC2)c1OC (stereo not given),cytotoxicity at 10 µM,2.25%
Cn1ccnc1SCCNc1cc(N2CCOCC2)ncn1,cytotoxicity at 10 µM,4.91%
CN(Cc1n[nH]c2c1CCC2)C(=O)c1cc(-c2cccn2C)n[nH]1,cytotoxicity at 10 µM,5.12%
CCOc1ccccc1OCCN(C)Cc1ncnn1CC,cytotoxicity at 10 µM,10.2%
Cc1ccc(Cl)c(CN2CCC(c3nccn3C(C)C)CC2)c1F,cytotoxicity at 10 µM,4.8%
CCc1ncc2c(n1)CN(C(=O)COC)C2,cytotoxicity at 10 µM,-19.4%
CNc1nc(C(=O)N2CCCC(c3nccn3CC3CCC3)C2)cs1 (stereo not given),cytotoxicity at 10 µM,-16.7%
CNS(=O)(=O)c1ccc(C)c(C(=O)NCCNc2ncccn2)c1,cytotoxicity at 10 µM,-1.87%
COc1c(CNCCC(=O)NC2CCCCC2)c(C(C)C)nn1C,cytotoxicity at 10 µM,-10.4%
CCc1nc(CN2CCOC(Cn3cncn3)C2)no1 (stereo not given),cytotoxicity at 10 µM,-5.71%
COc1cc(NC(=O)CCn2nc(-c3cccs3)oc2=O)cc(OC)c1,cytotoxicity at 10 µM,2.9%
COc1ncccc1CNC(=O)c1cnc(C)cn1,cytotoxicity at 10 µM,-4.69%
COCCN(Cc1nc2c(cnn2C)c(=O)[nH]1)C(C)COC (stereo not given),cytotoxicity at 10 µM,-4.6%
CCc1noc(CN2CCN(C(=O)N(CC)CC)CC2)n1,cytotoxicity at 10 µM,-1.67%
CCOc1ccnc(N2CCCN(C(=O)c3cc[nH]c3C)CC2)n1,cytotoxicity at 10 µM,0.893%
CCc1n[nH]c(C2CN(C(=O)c3cc4c(s3)CCC4)CCO2)n1 (stereo not given),cytotoxicity at 10 µM,-4.98%
Cc1cc(CN2CCN(C(=O)NCc3ccoc3)CC2)no1,cytotoxicity at 10 µM,-22.5%
Cc1noc(C)c1CN1CCOC(CNc2cccnn2)C1 (stereo not given),cytotoxicity at 10 µM,-19%
Cc1noc(CCCC(=O)NCC2CCS(=O)(=O)C2)n1 (stereo not given),cytotoxicity at 10 µM,-16.4%
CN(C)c1cc(CNC(=O)c2ccc(F)cc2)ccn1,cytotoxicity at 10 µM,-22.9%
OCC1CCCN1c1cc(NCc2cccnc2)ncn1 (stereo not given),cytotoxicity at 10 µM,-16.6%
Cc1ncsc1CNC(=O)N(CCCO)C1CCc2ccccc21 (stereo not given),cytotoxicity at 10 µM,-9.99%
CCN1CCN(c2ccc(CNC(=O)Cc3c(C)noc3C)cn2)CC1,cytotoxicity at 10 µM,-12.2%
Cc1cc(NC(=O)CN2CCCC2c2noc(C(C)C)n2)on1 (stereo not given),cytotoxicity at 10 µM,-6.31%
COc1cccc(C(=O)NC(CC(=O)O)c2cccs2)c1OC (stereo not given),cytotoxicity at 10 µM,-8.66%
Cn1nc2c(cc1=O)CN(CCN1CCCC1=O)CC2,cytotoxicity at 10 µM,-31.1%
COc1cccc(C(=O)N2CCCCC2c2nccs2)c1OC (stereo not given),cytotoxicity at 10 µM,-14.4%
CC(C)Oc1ncccc1CNC(=O)c1ccc(=O)[nH]n1,cytotoxicity at 10 µM,-23.8%
CCc1ccc(S(=O)(=O)Nc2c(C)cccc2C(=O)O)s1,cytotoxicity at 10 µM,-15.9%
CC(C)c1noc(CCCC(=O)NC2CCS(=O)(=O)C2)n1 (stereo not given),cytotoxicity at 10 µM,4.67%
CC(C)c1nnc2n1CCN(C(=O)c1ccc3cc[nH]c3c1)C2,cytotoxicity at 10 µM,4.02%
O=C(c1ccccc1-n1cccn1)N1CCCN(c2cccnn2)CC1,cytotoxicity at 10 µM,7.03%
c1ccc(N2CCC3(COCCN(Cc4cccs4)C3)C2)nc1 (stereo not given),cytotoxicity at 10 µM,1.85%
Cc1noc([C@@H]2C[C@H]3CN(CC4CCOCC4)C[C@H]3O2)n1,cytotoxicity at 10 µM,-137%
CNC(=O)C1Cn2ccnc2C2(CCN(C(=O)c3ccoc3C)CC2)O1 (stereo not given),cytotoxicity at 10 µM,-157%
O=C1COC2(CCN(Cc3ccc(F)cc3)CC2)CN1,cytotoxicity at 10 µM,-25.7%
CC(C)Nc1ccc2nc(C3CCN(C(C)C)CC3)nn2c1,cytotoxicity at 10 µM,-20.4%
Cc1cccc(CN2C[C@@H]3OCCN(S(=O)(=O)N(C)C)[C@@H]3C2)c1,cytotoxicity at 10 µM,-12.4%
CS(=O)(=O)N1C[C@H]2CC[C@@H](C1)N(C(=O)Cn1ccc3ccccc31)C2,cytotoxicity at 10 µM,-1.38%

# — ChEMBL document CHEMBL4513216, “Probing the Open Global Health Chemical Diversity Library for Multistage-Active Starting Points for Next-Generation Antimalarials” (ACS Infect Dis, 2020)
